Laboratory results as given in the M2OR odorant receptor database.
Changes are numbered by the printed parent chain.

Legend:
Conditions in all cases: stereoisomer not certain
OR2W1 (Homo sapiens) = biological target: T1, OR2W1 (Homo sapiens) (UniProt Q9Y3N9)
T1 sequence (whole entry): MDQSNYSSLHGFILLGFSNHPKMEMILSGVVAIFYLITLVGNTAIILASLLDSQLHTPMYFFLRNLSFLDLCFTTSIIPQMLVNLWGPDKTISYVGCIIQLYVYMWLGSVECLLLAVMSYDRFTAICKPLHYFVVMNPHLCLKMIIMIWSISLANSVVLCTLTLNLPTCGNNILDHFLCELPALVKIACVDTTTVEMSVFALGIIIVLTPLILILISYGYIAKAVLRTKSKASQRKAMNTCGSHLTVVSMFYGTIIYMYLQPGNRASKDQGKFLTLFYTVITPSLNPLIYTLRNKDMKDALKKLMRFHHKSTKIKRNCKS
Summary of the method: (§1)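 Values were gathered from published papers (main text and supplementary material), with extra details requested from the original authors when needed, and checked for typos and inconsistencies. Each receptor–molecule pair is called responsive (active) if the original authors judged the measured signal statistically different from baseline, and non-responsive (inactive) otherwise. Assay methods varied by source, often transient mammalian cell-line luciferase assays. Recorded details include cell line, G-protein, co-transfected protein and tags.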

OR2W1 [1] = tested on: T2, OR2W1
T2 sequence (whole entry): T1 sequence (whole entry) with D296N
Summary of the method: as §1

OR2W1 [2] = tested on: T3, OR2W1; remark: listed apart in the source
T3 sequence (whole entry): T1 sequence (whole entry) with M81V
Summary of the method: as §1

| SMILES | odorant receptor agonist call (OR2W1 (Homo sapiens)) | odorant receptor agonist call (OR2W1 [1]) | odorant receptor agonist call (OR2W1 [2]) |
| --- | --- | --- | --- |
| CCCC(=O)OC | active | active | active |
| COCCC(C)(C)S | active | active | inactive |
| COc1ccc(C)cc1O | inactive | active | inactive |
| SCCc1ccccc1 | active | active | active |
| CCCC1CCCC(=O)O1 (stereo not drawn) | active | active | inactive |
| CCCSSCCC | active | active | inactive |
| CC(=O)OCCC(C)C | active | active | active |
| C=C(C)c1ccc(C)cc1 | active | active | active |
| C=C(C)C1CC=C(C)CC1 (stereo not drawn) | active | active | active |
| C=Cc1ccc(O)cc1 | active | active | active |
| CCC=CCCC=CC=O | active | active | active |
| CCOC(=O)CCSC | active | active | active |
| C=CC(=O)CCCCC | active | active | active |
| CCCCCC=CC=O | active | active | inactive |
| CCCCCCO | active | active | inactive |
| CC=Cc1ccc(OC)cc1 | active | active | active |
| c1coc(CSSCc2ccco2)c1 | active | active | active |
| c1coc(CSCc2ccco2)c1 | active | active | active |
| CCCCCCCC(C)=O | active | active | active |
| C=CC(=C)CCC=C(C)C | active | active | active |
| CCCCCCCC(=O)OCC | active | active | inactive |
| CC(=O)c1cnccn1 | active | active | inactive |
| CC(=O)OCCc1ccccc1 | active | active | active |
| SCc1cccs1 | active | active | active |
| CCCSSSC | active | active | active |
| CCCCCC(=O)OCC | active | active | active |
| CC1=CCC(C(C)C)C=C1 (stereo not drawn) | active | active | inactive |

| SMILES | odorant receptor agonist call (OR2W1 (Homo sapiens)) | odorant receptor agonist call (OR2W1 [1]) | odorant receptor agonist call (OR2W1 [2]) |
| --- | --- | --- | --- |
| OCC=Cc1ccccc1 | active | active | active |
| CCCCC=CC=CC=O | active | active | active |
| O=c1ccc2ccccc2o1 | active | active | inactive |
| CC(C)c1ccc(C=O)cc1 | active | active | active |
| CCc1cccc(O)c1 | active | active | inactive |
| CC1=CCC(C(C)(C)S)CC1 (stereo not drawn) | active | active | inactive |
| CCOC(=O)C(C)CC (stereo not drawn) | active | active | inactive |
| CC(S)c1ccccc1 (stereo not drawn) | active | active | active |
| CCC(C)CO (stereo not drawn) | active | active | active |
| CCc1ccc(O)cc1 | active | active | active |
| CCCCCCOC(C)=O | active | active | active |
| OCCCc1ccccc1 | active | active | active |
| CSCc1ccco1 | active | active | active |
| CCCCCCC=CC=O | active | active | active |
| CC(=O)c1ccc(C)cc1 | active | active | active |
| CCC=CCCOC(C)=O | active | active | active |
| CSCc1ccccc1 | active | active | active |
| CCCCCCCC1CCC(=O)O1 (stereo not drawn) | active | active | active |
| OCCc1ccccc1 | active | active | inactive |
| CCC=CCCC=O | active | active | active |
| CCC(C)COC(C)=O (stereo not drawn) | inactive | active | active |
| CCOC(=O)CC(C)C | active | active | inactive |
| CC(C)=CCCC(C)=CCO | inactive |  | inactive |
| CCOC(=O)C(C)C | inactive | active | inactive |
| CCCCCCC1CCC(=O)O1 (stereo not drawn) | active | active | active |
| CCCCCC=CC=CC=O | active | active | active |
